Experimental data collected from several papers.
Compare with care: the assays were run in different laboratories.
Target: Tyrosine-protein kinase Lyn (LYN, Homo sapiens, UniProt P07948)

SMILES | observed | technique | tested at | remaining binding
Nc1ncc2c(n1)-c1c([nH]c3ccc(C#CC4CC4)cc13)CCCC2 | binding | competition with immobilised ligand | 1 µM | 93%
COc1ncc2cc3ccccc3nc2c1C#N | cell-free assay | competition with immobilised ligand | 5 µM | 94%
CCS(=O)(=O)c1cc2cc(C[C@@](O)(CC(C)(C)c3ccc(F)cc3C(N)=O)C(F)(F)F)[nH]c2cn1 | cell-free assay | competition with immobilised ligand | 1 µM | 100%
Cc1ccc(-n2nc(C(C)(C)C)cc2NC(=O)Nc2ccc(-n3c(N)c(C(N)=O)c4nc5ccc(NCCCN)cc5nc43)cc2)cc1 | cell-free assay | competition with immobilised ligand | 1 µM | 0.5%
FC(F)(F)Oc1cccc(-c2cnc3ccc(-c4ccncc4)nn23)c1 | cell-free assay | competition with immobilised ligand | 5 µM | 93%
CNC(=O)[C@@H]1CC[C@@H](n2c(-c3ccc4cnccc4c3)nc3ccc(C(=O)NCc4cccc(C(N)=O)c4)cc32)C1 | binding | competition with immobilised ligand | 1 µM | 95%
O=C(c1ccc(Nc2nccc(-c3cc4ccccc4s3)n2)cc1)N1CCC(N2CCCC2)CC1 | binding | competition with immobilised ligand | 1 µM | 97%
CCCCN(CCCC)C(=O)CN1C[C@@H](c2cc(OC)c3c(c2)OCO3)[C@H](C(=O)O)[C@H]1CC(C)(C)CCC | cell-free assay | competition with immobilised ligand | 1 µM | 75.1%
CN(C)c1ncc(F)c(-c2cnn3ncccc23)n1 | binding |  | 1 µM | 100%
O=C(Nc1cnc(Oc2ccc(F)cc2)nc1)N1CCc2ncccc2[C@@H]1c1ccc(F)cc1 | cell-free assay | competition with immobilised ligand | 1 µM | 82%
CN(CCCC(F)(F)F)c1nccc(-c2cnn3ncccc23)n1 | binding |  | 1 µM | 86%
CNC(=O)Nc1ccc2c(c1)[C@@]1(CC2)OC(=O)N(CC(=O)N(Cc2ccc(F)cc2)[C@@H](C)C(F)(F)F)C1=O | cell-free assay | competition with immobilised ligand | 1 µM | 100%
N[C@H]1CCN(c2nccc(-c3cnn4ncccc34)n2)C1 | binding |  | 1 µM | 99%
O=C(NCCCN1CCOCC1)c1ccc(Nc2ncc(Cl)c(-c3ccc(Cl)s3)n2)cc1 | binding | competition with immobilised ligand | 1 µM | 87%
CN(C)c1nccc(-c2cnn3ncccc23)n1 | binding |  | 1 µM | 83%
C[C@@H](c1ccc(-n2cnc3c(N)ncnc32)cc1)N1CCc2nn(C)c(Cc3ccccc3)c2C1=O | binding | competition with immobilised ligand | 0.1 µM | 100%
